Data on 14 compounds can be found in ChEMBL document CHEMBL1799948, “Side chain SAR of bicyclic β-lactamase inhibitors (BLIs). 2. N-Alkylated and open chain analogs of MK-8712” (Bioorg Med Chem Lett, 2011).

pIC50: −log10 of the molar value.

One experiment addresses Beta-lactamase (Pseudomonas aeruginosa (strain ATCC 15692 / PAO1 / 1C / PRS 101 / LMG12228), UniProt P24735). Briefly: Inhibition of Pseudomonas aeruginosa CL5701 AmpC by spectrophotometric assay. The gist of the method: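 AmpC from Pseudomonas aeruginosa, in 100 mM KH₂PO₄ buffer pH 7 with 0.005% BSA. Inhibitor serially diluted from DMSO and preincubated with enzyme 40 min at room temperature. Nitrocefin then added for a further 40 min. Quenched with 2.5 N acetic acid, absorbance read at 492 nm. IC₅₀ taken from semi-log plots of inhibition versus inhibitor concentration.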

Experiment [1] addresses Beta-lactamase (Pseudomonas aeruginosa (strain ATCC 15692 / PAO1 / 1C / PRS 101 / LMG12228)) (UniProt P24735). Description: Inhibition of AmpC in Pseudomonas aeruginosa CL5701 assessed as concentration required to reduce the imipenen MIC from 32 ug/ml to 4 ug/ml by in vitro synergy assay.

As a reminder, the pIC50 is the IC50 on a negative log10 scale, so that one unit is a factor of ten. Lower therefore signals a high IC50.

Sequence of Beta-lactamase (P24735 whole entry): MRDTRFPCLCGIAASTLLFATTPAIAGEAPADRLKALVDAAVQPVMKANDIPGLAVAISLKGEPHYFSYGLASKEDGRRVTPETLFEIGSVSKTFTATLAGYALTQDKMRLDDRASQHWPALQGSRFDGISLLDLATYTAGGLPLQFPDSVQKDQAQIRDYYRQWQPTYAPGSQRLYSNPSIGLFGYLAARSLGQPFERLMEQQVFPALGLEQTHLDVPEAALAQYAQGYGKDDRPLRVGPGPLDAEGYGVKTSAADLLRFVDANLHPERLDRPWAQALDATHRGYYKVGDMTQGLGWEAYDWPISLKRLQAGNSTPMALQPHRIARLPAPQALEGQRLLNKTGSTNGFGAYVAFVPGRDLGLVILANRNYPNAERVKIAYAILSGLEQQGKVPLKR
Sequence of Beta-lactamase (Pseudomonas aeruginosa (strain ATCC 15692 / PAO1 / 1C / PRS 101 / LMG12228)) (P24735 27-397 limits assumed): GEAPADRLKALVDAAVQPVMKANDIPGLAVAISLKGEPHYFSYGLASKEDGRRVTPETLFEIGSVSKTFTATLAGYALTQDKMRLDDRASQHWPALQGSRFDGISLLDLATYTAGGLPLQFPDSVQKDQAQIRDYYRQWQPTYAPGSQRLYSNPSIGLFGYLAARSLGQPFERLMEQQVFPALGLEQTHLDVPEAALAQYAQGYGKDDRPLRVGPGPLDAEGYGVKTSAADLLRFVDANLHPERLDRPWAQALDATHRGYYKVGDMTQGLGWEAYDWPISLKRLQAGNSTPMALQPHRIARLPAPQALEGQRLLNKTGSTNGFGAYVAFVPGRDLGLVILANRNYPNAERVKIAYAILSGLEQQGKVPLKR

Consider `C[N+]1(C)CCC[C@H](NC(=O)N2CC[C@@H]3[C@H]2C(=O)N3S(=O)(=O)[O-])CC1`, for which the negative-log IC50 (pIC50) at Beta-lactamase is 5.82. For the same compound, the Activity in experiment [1] came out at 50 µM.
In the case of `O=C(N[C@H]1CCCN(CCO)CC1)N1CC[C@@H]2[C@H]1C(=O)N2S(=O)(=O)O`, the negative logarithm of the IC50 (pIC50) against Beta-lactamase was 6.05. In experiment [1], the Activity is 25 µM.
On Beta-lactamase, `CNCCCCNC(=O)N1CC[C@@H]2[C@H]1C(=O)N2S(=O)(=O)O` gave a pIC50 of 5.46. Moreover, the Activity in experiment [1] was found to be 25 µM.
`CN(C)CCCNC(=O)N1CC[C@@H]2[C@H]1C(=O)N2S(=O)(=O)O` gave a negative-log IC50 (pIC50) against Beta-lactamase of 5.68. Also, the Activity in experiment [1] is 25 µM.
`O=C(N[C@H]1CCCN(CCCO)CC1)N1CC[C@@H]2[C@H]1C(=O)N2S(=O)(=O)O` gave a pIC50 against Beta-lactamase of 5.96. In addition, in experiment [1], the Activity was found to be 50 µM.
`NC(=O)N1CC[C@@H]2[C@H]1C(=O)N2S(=O)(=O)O` showed a pIC50 at Beta-lactamase of 4.80. Moreover, the Activity in experiment [1] was over 100 µM.
`CN1CCC[C@H](NC(=O)N2CC[C@@H]3[C@H]2C(=O)N3S(=O)(=O)O)CC1` had a pIC50 against Beta-lactamase of 5.59. Besides, the Activity in experiment [1] is 25 µM.
As to `NCCN1CCC[C@H](NC(=O)N2CC[C@@H]3[C@H]2C(=O)N3S(=O)(=O)O)CC1`, the pIC50 at Beta-lactamase was 6.22. Further, the Activity in experiment [1] came to 25 µM.
In turn, `CN(C)CCCCCNC(=O)N1CC[C@@H]2[C@H]1C(=O)N2S(=O)(=O)O` had a pIC50 at Beta-lactamase of 5.72. In experiment [1], the Activity stood at 100 µM.
For `CC(C)NC(=O)N1CC[C@@H]2[C@H]1C(=O)N2S(=O)(=O)O`, in that order: 5.74 and over 100 µM.
For `CNCCCNC(=O)N1CC[C@@H]2[C@H]1C(=O)N2S(=O)(=O)O`, in that order: 5.28 and 50 µM.
In the case of `O=C1[C@H]2NCC[C@H]2N1S(=O)(=O)O`, the pIC50 against Beta-lactamase was under 3.60. In experiment [1], the Activity is over 100 µM.
At Beta-lactamase, `CN(C)CCCCNC(=O)N1CC[C@@H]2[C@H]1C(=O)N2S(=O)(=O)O` gave a pIC50 of 5.80. Further, in experiment [1], the Activity is 25 µM.
At Beta-lactamase, `CN(C)CCN1CCC[C@H](NC(=O)N2CC[C@@H]3[C@H]2C(=O)N3S(=O)(=O)O)CC1` had a pIC50 of 6.05. In addition, the Activity in experiment [1] stood at 100 µM.
